Each structure is given as a SMILES string. Hit rate of the full screen: of about 2,500 compounds, about 1,200 (48%) were called active.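 Rule for the calls: active = mean activation above the low control average plus 3 SD, as set in the primary screen (cut at about 12% in these data); inactive = the rest.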 The set was probably picked from earlier hits. Some of the results follow.

The experiment has as its target Troponin I, cardiac muscle (Homo sapiens) + Troponin T, cardiac muscle (Homo sapiens) + Troponin C, slow skeletal and cardiac muscles (Homo sapiens) (UniProt P19429+P45379+P63316). In words: cardiac RTF calcium sensitivity activators, confirmation, biochemical, IANBD-TnC fluorescence, triplicate (AID 504383).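 Note: 0% = DMSO at 0.472 mM calcium and 100% = DMSO at 2.9 mM calcium.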 To be noted: IANBD-labeled cardiac RTF, Ca2+ sensitivity fluorescence; at 7.2 µM; active compounds read high; scaled from EC20 to saturating calcium; tested at EC20 calcium, 0.472 mM. Put shortly: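 Material: labelled regulated thin filaments; Reagent: 0.472 mM calcium; Incubation: 15 min compound incubation with filaments at 25 °C; Detection: filament fluorescence intensity; Evaluation: fluorescence increase normalised to calcium controls; Benchmarks: low control EC20 calcium, high control EC100 calcium.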
As to `COc1cccc(CC(NC(C)=O)C(=O)NC2CCN(c3nc(C)cc(C)c3C#N)CC2)c1OC` (configuration not stated), the activation is 34% (active). With `O=C(CN1CCN(c2ccccc2F)CC1)NCc1ccc(Cl)cc1` the figure was 13% (active); with `C/C(N)=C(/C#N)C(=O)CSc1n[nH]c(-c2cccs2)n1`, 11.4% (inactive).

With `CC(=O)OCC[N+](C)(C)C`, the activation is 54.7% (active).

For the compound `CN1/C(=C\C=C2\N=C(c3ccc(F)cc3)OC2=O)C(C)(C)c2ccccc21`, the activation is 13.9% (active). The result for `COc1ccc(-c2nn(CCC(=O)O)cc2/C=C2\SC(N)=NC2=O)cc1` reads 8.42% (inactive); that for `Cn1c(O)c(/C=N/NC(=O)c2cc3ccccc3cc2O)c2ccccc21`, 228% (active); that for `CCN(CC)c1ccc(/C=N/OCC(=O)Nc2cccc(C)c2)cc1`, 19.6% (active). For `O=C(c1cc(-c2cccs2)nn1-c1ccccc1)N1CCN(S(=O)(=O)c2ccccc2)CC1`, the activation is 3.27% (inactive).

On to `CC(C)(C)C(=O)/C=c1\s/c(=C\c2ccc(-c3ccc([N+](=O)[O-])cc3)o2)c(=O)n1CC(=O)NC(N)=O`, for which the activation was 46.3% (active). With `Cc1ccc(N=Nc2c(O)n(CN3CCOCC3)c3ccccc23)cc1` the figure was 35.8% (active); with `O=C(OCCN1C(=O)c2cccc3c(N4CCOCC4)ccc(c23)C1=O)c1ccccc1Cl`, 13.6% (active); with `O=C(CSc1nc2ncc(Br)cc2[nH]1)c1cccc([N+](=O)[O-])c1`, 64% (active). With `NC(=O)c1c(Nc2nc3c(F)cccc3s2)sc2c1CCCC2` the figure was -1.65% (inactive). For `CC1(C)CC2CC(C)(CN2C(=S)Nc2ccccc2F)C1` (configuration not stated), the activation was 3.28% (inactive). The result for `CC(=O)Nc1ccccc1C(=O)C(=O)Nc1ccc(F)c(Cl)c1` reads 7.61% (inactive); that for `CCN1/C(=C\c2ccc3ccccc3[n+]2CC)Sc2cc(C)ccc21`, 57.9% (active); that for `Cc1c(C2Nc3ccccc3NC3=C2C(=O)CC(C)(C)C3)cnn1C` (configuration not stated), 4.72% (inactive). With `Cn1nccc1NC(=O)Nc1cccc(Cl)c1Cl` the figure was 51.6% (active); with `C[C@@H]1C=C(C(=O)N2CCOCC2)O[C@H](OCc2ccc(CO)cc2)C1`, 6.41% (inactive); with `COC(=O)C1(C)NC(c2ccc(C)cc2)C2C(=O)N(c3ccc(F)cc3)C(=O)C21` (configuration not stated), 17% (active). The result for `CCCOc1ccc(N)cc1N` reads 10.4% (inactive).

As to `COc1ccc(NC(=O)CCN2CC(C)OC(C)C2)c(OC)c1` (configuration not stated), the activation is 4.53% (inactive). With `CCN1C(=O)/C(=C/C=C2/CCCN2C)OC1=S` the figure was 12.9% (active); with `COCCN1C(=O)/C(=C/c2ccc(N3CCCC3)cc2)SC1=S`, 15.2% (active). The result for `Cc1nc([N+](=O)[O-])c(Br)n1CC(=O)c1ccc2ccccc2c1` reads 10.5% (inactive). The result for `CCOC(=O)/C(C#N)=C\c1ccc(N2CCN(C/C=C/c3ccccc3)CC2)cc1` reads 4.67% (inactive). For `Cc1ccc(-n2c(C)cc(C(=O)COC(=O)c3ccc[nH]c3=O)c2C)cc1`, the activation is 6.02% (inactive). The result for `COC(=O)CCC(=O)OC1(C)C(=O)C=C2C=C(C3CC3)N(c3cccc(C#N)c3)C=C2C1=O` (configuration not stated) reads 0.81% (inactive).

As to `CCCc1ccc(C(=O)NNc2cc(Cl)ccc2Cl)cc1`, the activation is 1.21% (inactive).

For the compound `CC(C)NC(=O)C1CCCN(c2nnc(-n3cccc3)s2)C1` (configuration not stated), the activation was 1270% (active). The result for `O=C(Nc1ccc2c(c1)OCCO2)c1cccc(Cl)c1Cl` reads 77.8% (active); that for `CCN1/C(=C/c2ccc3cc(C)ccc3[n+]2CC)Sc2cc(C)ccc21`, 2.46% (inactive); that for `CC[n+]1c(/C=C/C=C/N(C(C)=O)c2ccccc2)sc2ccccc21`, 135% (active). The result for `N#C/C(=C/c1ccc(N2CCOCC2)o1)c1ccc(Cl)cc1` reads 9.77% (inactive); that for `CCN1/C(=C/c2ccc3cc(C)ccc3[n+]2CC)Sc2ccc3sccc3c21`, 11.7% (active). As for `O/C(=C\c1nc2ccccc2[nH]1)c1cccs1`, the activation was 2.34% (inactive). As for `NC(=O)C1CCN(c2ccc3c(c2)S(=O)(=O)c2ccccc2C3=O)CC1`, the activation is 5.74% (inactive). Turning to `O=C1/C(=C/c2cccnc2)SC(=S)N1N1CCOCC1`, the activation is 12.4% (active). On to `CCCN1CC=C2C(C#N)=C(N)C(C#N)(C#N)C(c3cc(OC)ccc3OC)C2C1` (configuration not stated), for which the activation was 2.79% (inactive). The result for `CN1c2ccccc2C(O)=C(C(=S)Nc2ccc(F)c(Cl)c2)S1(=O)=O` reads 54.4% (active). As for `O=S(=O)(Nc1nc2ccccc2nc1NCCO)c1cccc(Cl)c1`, the activation is 233% (active). On to `COc1ccccc1N1CCN(C(=O)c2ccc(Cn3c(=O)[nH]c4ccsc4c3=O)cc2)CC1`, for which the activation is 125% (active). With `COc1ccc2cc(CN(CC3CCCO3)C(=S)NCc3ccco3)c(=O)[nH]c2c1` (configuration not stated) the figure was 1.66% (inactive); with `O=C(c1ccco1)N1CCN(c2ncnc3c(-c4ccc(Cl)cc4)nsc23)CC1`, 112% (active). As to `O=C(NCc1ccccc1)C1(c2cccc(F)c2)CCCC1`, the activation is 6.54% (inactive). For the compound `CN(C)c1ccc2nc3c(=O)[nH]c(=O)nc-3n(CC(O)C(O)C(O)CO)c2c1` (configuration not stated), the activation is 10.2% (inactive). The result for `Cc1cc(C)c(C#N)c(Sc2nnnn2-c2ccccc2)n1` reads 27.6% (active); that for `CCC(C(=O)O)N1C(=O)/C(=C/c2cccn2C)SC1=S` (configuration not stated), 52.1% (active).

`Cc1cc(C)c2nc(NC(=O)C3CCCO3)sc2c1` (configuration not stated): the activation is 36.3% (active). The result for `Cc1ccc(NC(=O)CN(C)c2ccc(S(=O)(=O)N3CCCC3)cn2)cc1` reads 94.3% (active). The result for `Cc1ccc(N=Cc2sc(O)c3ccccc23)cc1` reads 7.98% (inactive); that for `COc1cc(/C=C/C(=O)CC(=O)/C=C/c2ccc(O)c(OC)c2)ccc1O`, 9.89% (inactive).

Consider `CC1(C)CC2CC(C)(CN2CC(=O)C(C#N)c2ccccc2)C1` (configuration not stated), for which the activation is 7.07% (inactive).

As to `CC1(C)CC(=O)c2sc(NC(=O)Cc3cccs3)nc2C1`, the activation is 4.44% (inactive). For the compound `COc1ccc(/C(C)=N/N2C(=O)c3ccccc3NC2c2ccc(O)c(OC)c2)cc1` (configuration not stated), the activation is 9.34% (inactive). The result for `O=C(N1CCOCC1)N1CCN(c2ccc(F)cc2)CC1` reads 2.34% (inactive).

In the case of `COc1cc2c(cc1OC)CN(Cc1cc(=O)oc3cc(C)c(C)cc13)CC2`, the activation was -0.4% (inactive). The result for `CCN(CC)c1ccc(/C=C2/C(=O)c3ccc(C(=O)O)cc3C2=O)cc1` reads 21.9% (active); that for `Nc1c(C(=O)C2CC2)sc2nc(-c3ccccc3)cc(C(F)(F)F)c12`, 30.1% (active). `O=C1N/C(=C\c2ccsc2)C(=O)N1Cc1ccc(F)cc1`: the activation is 4.06% (inactive). With `Nc1ccc2c(O)cc(S(=O)(=O)O)cc2c1` the figure was 16.8% (active).

Source of the values: PubChem BioAssay AID504383 (The Scripps Research Institute Molecular Screening Center, 2011).
